# Most compounds without a hit are left out; they make up all but 1.4% or so of the library.
# T cell modulator – T cell immune modulators affecting CD8 T cell-vesicle binding. 2C CD8+ T cell-vesicle binding, flow cytometry; active compounds read low. response (vesicle binding), % at 7 µM. 330,000 compounds, 0.068% hits. AID 2052;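 active means response, share of CD8 T cells binding vesicles, and their 90th percentile fluorescence all below set limits, cut at about 80% in these data, passing the limit was not always enough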;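 further: values below 100% mean blocked vesicle binding to the CD8+ T cells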
#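 Benchmarks: naked versus QL9-loaded vesicles / Assay system: purified 2C TCR transgenic mouse naive CD8+ T cells / Technique: high-throughput flow cytometry with anti-B7-1 and anti-CD8 staining / Timing: Cell–vesicle co-incubation 1.5 h at 37 °C, staining 20 min on ice / Read-out: percent CD8+ FL2 mean versus row control / Probe or stimulus: QL9-loaded Drosophila micro-vesicles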
# Myeloid diff 2 – compounds promoting myeloid differentiation; ER-HoxA9 myeloid progenitors, lysozyme-GFP differentiation, flow cytometry; calls only at 10 µM; 360,000 compounds, 1% hits; AID 624256;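 active means normalized GFP-positive differentiation at or above the plate's own cutoff, the solvent-only control mean plus 3 SD; inconclusive means no clear call, values can overlap the other calls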;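 further: cells exposed to compound for four days before flow analysis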
# CASP6 VEID inh – caspase-6 (human) enzyme inhibition. P55212. purified caspase-6, Z-VEID-R110 cleavage fluorescence. inhibition, % at 12.5 µM. 350,000 compounds, 0.53% hits. AID 686996;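 active means mean inhibition across replicates at least about 35%, with every replicate also reaching that limit, limit read from the data; inconclusive means only one of the two criteria met; inactive means neither criterion met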
# Target sequence (P55212 24-179 limits assumed): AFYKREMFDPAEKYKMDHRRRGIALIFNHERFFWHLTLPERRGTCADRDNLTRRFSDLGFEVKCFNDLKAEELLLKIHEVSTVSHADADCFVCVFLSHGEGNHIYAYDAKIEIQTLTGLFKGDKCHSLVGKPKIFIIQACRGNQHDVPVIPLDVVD
# Target sequence (P55212 194-293 limits assumed): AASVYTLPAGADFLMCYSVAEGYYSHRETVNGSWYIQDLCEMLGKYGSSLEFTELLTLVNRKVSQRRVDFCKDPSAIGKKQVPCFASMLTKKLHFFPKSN
# Vif inh – inhibitors of HIV Vif; HEK293T cells, Vif self-association by quenched fluorescence, imaging, 24 h; inhibition, % at 7.49 µM; 340,000 compounds, 0.35% hits; AID 602346; in the data active means inhibition above about 50%, passing the limit was not always enough; inconclusive means no clear call, values can overlap the other calls; inactive means below about 31%
# Hits are given with their value; - = inactive; ? = inconclusive; . = no result shown; + = active, no number.
SMILES,T cell modulator,Myeloid diff 2,CASP6 VEID inh,Vif inh
CC(=O)N1CCc2cc(S(=O)(=O)CCC(=O)Nc3ccccc3F)ccc21,-,+,-,-
CN(C)CCCNC(=O)/C(=C\c1ccc(-c2ccc(Br)cc2)o1)NC(=O)c1ccccc1,-,+,-,-
O=C(NCc1ccccn1)C1CCN(C(=O)c2cc3sccc3n2Cc2ccc(F)cc2)CC1,-,+,-,-
C[C@H](CO)N1C[C@H](C)[C@H](CN(C)Cc2ccccn2)Oc2ncc(C3=CCCCC3)cc2C1=O,.,.,-,.
O=CC(O)C1OC(=O)C(O)C1O (centres undefined),.,-,41,-
O=[N+]([O-])c1ccc(Oc2cccc3cccnc23)c([N+](=O)[O-])c1,-,+,.,-
COc1cccc(OCc2cc(C(=O)N(C)C3CC(C)(C)NC(C)(C)C3)no2)c1,-,-,-,-
O=C(NCc1cc(C(F)(F)F)ccc1Cl)c1cccc2c1C(=O)c1ccc(N3CCCCC3)cc1S2(=O)=O,-,?,-,-
CCCN(C(=O)CSc1n[nH]c(-c2ccc(OC)cc2)n1)c1c(N)n(Cc2ccccc2)c(=O)[nH]c1=O,-,+,-,-
O=C(O)CCC(=O)N1N=C(c2ccco2)CC1c1cccs1 (centres undefined),-,-,-,-
CC(C)OCCCn1c(=N)c(C(N)=S)cc2c(=O)n3ccccc3nc21,-,+,.,-
C[C@H]1CN([C@@H](C)CO)C(=O)c2cc(/C=C/c3ccccc3)cnc2O[C@H]1CN(C)Cc1cncnc1,.,.,-,.
COc1cc(/C=C2\NC(=O)NC2=O)cc(Br)c1OC,-,-,-,-
Cc1ccc(-n2cc(CN3CCC(CO)(Cc4cccc(C(F)(F)F)c4)CC3)cn2)cc1,-,+,-,-
CCNC(=O)C1CC(=O)N(c2ccc(OCC)cc2)C1 (centres undefined),-,-,.,-
Cc1ccc(Nc2nc(N)nc(CSc3nnc(-c4ccncc4)o3)n2)cc1,-,-,.,83
C[C@H](CO)N1C[C@H](C)[C@H](CN(C)C(=O)C2CCC2)Oc2cc(-c3cncnc3)ccc2S1(=O)=O,.,.,-,.
CC1(C)COCN1S(=O)(=O)c1ccc(C(=O)Nc2nnc(-c3ccc(Cl)s3)o2)cc1,-,.,.,.
Cc1ccc(C)c(NC(=O)CN(C)C(=O)c2cccc(S(=O)(=O)N3CCN(Cc4ccccc4)CC3)c2)c1,-,-,-,-
Cc1ccn2c(C(=O)N/N=C/c3ccc(Cl)cc3)c(C)nc2c1,.,-,-,-
CC1=C(C(=O)Nc2ccccc2C(=O)NC2CCC(C)CC2)SCCO1 (centres undefined),-,+,-,-
CCNC(=O)C[C@@H]1C=C[C@@H](NC(=O)NC2CCCCC2)[C@H](CO)O1,.,.,-,.
C[C@H]1CN([C@@H](C)CO)C(=O)c2cc(-c3ccncc3)cnc2O[C@@H]1CN(C)S(=O)(=O)c1ccc(F)cc1,.,.,-,.
Cc1nc2ccccc2cc1C(=O)N/N=C/c1cccs1,0.0,-,-,-
C[C@@H]1CCCCO[C@H](CN(C)C(=O)CCCN(C)C)[C@@H](C)CN([C@H](C)CO)C(=O)c2cc(NS(C)(=O)=O)ccc2O1,.,.,-,.
SMILES,T cell modulator,Myeloid diff 2,CASP6 VEID inh,Vif inh
CC(=O)N(C)C[C@H]1Oc2ncc(-c3cccc(F)c3)cc2C(=O)N([C@H](C)CO)C[C@@H]1C,.,.,-,.
Cc1sc(NC(=O)c2ccco2)c(C(c2cccnc2)N2CCN(CCO)CC2)c1C (centres undefined),-,-,-,-
CCOC(=O)C1CCCN(c2nc3ccccc3nc2C(C#N)C(=O)NCc2ccccc2)C1 (centres undefined),-,-,.,-
Cc1ccn2c(NC3CCCC3)c(-c3ccncc3)nc2c1,-,-,-,-
CC(=O)Nc1ccc(S(=O)(=O)/N=C2\C(=O)c3ccccc3C([O-])=C2n2cc[n+](-c3ccccn3)c2)cc1,-,-,68,-
COc1cccc(CN2CCN(CCCc3ccccc3)C(CCO)C2)c1OC (centres undefined),-,-,-,-
CC1(C)CC[C@]2(CO)[C@@H](O)C[C@]3(C)C(=CCC4[C@@]5(C)CC[C@H](O)C(C)(C)C5CC[C@]43C)[C@@H]2C1 (some centres undefined),-,.,.,.
Cc1nn(C)c(C)c1N1C(=O)c2cccc3c(N)ccc(c23)C1=O,-,+,.,-
C=CCNc1sc(C(=O)c2ccc(Br)s2)c(N)c1C#N,-,-,.,111
CS(=O)(=O)C1=NSC2=NC(=O)/C(=C\c3cccn3-c3ccccc3Cl)C(=N)N21,-,-,40.6,-
COC(=O)CCC(=O)OC1(C)C(=O)C=C2C=C(C3CC3)N(CCCOC(C)C)C=C2C1=O (centres undefined),-,-,.,-
COC(=O)c1ccc(CSc2nc3c(c(=O)n2-c2ccc(Br)cc2)SCC3)o1,-,+,.,-
Cc1cc(C)nc(-n2nc(C)cc2NC(=O)CN2CCc3ccccc3C2)n1,-,+,.,-
Cc1ccc2c(c1)N(CC(=O)N1CCCCCC1)C(=O)C(C)O2 (centres undefined),-,-,-,69.0
O=C(O)COc1ccc2c(c1)O/C(=C\c1cccs1)C2=O,-,-,-,-
Cc1ccc(S(=O)(=O)/N=C2\C=C(Nc3cccc(C(=O)O)c3)C(=O)c3ccccc32)cc1,-,-,99,-
Cc1nn(C)cc1CN(C)Cc1ccc(OCC(O)CN2CCCCC2)cc1 (centres undefined),-,-,-,64
COc1cccc(C2=Nn3c(nnc3-c3ccccc3O)SC2)c1,-,-,.,.
COc1ccccc1CNC(=O)c1ccc(NC2=NC3CS(=O)(=O)CC3S2)cc1 (centres undefined),-,-,-,-
O=C(O)c1ccc(-n2cccc2/C=C2/SC(=O)N(CC(=O)N3CCCC3)C2=O)cc1,-,.,65.6,-
Clc1ccc(-c2cnc3cccnn23)cc1,.,-,-,-
O=C(Cc1ccccn1)NCC[C@@H]1CC[C@@H](NC(=O)c2ccccc2F)[C@H](CO)O1,.,.,35.1,.
O=C(CNCC1CCCO1)NCc1ccco1 (centres undefined),-,+,-,.
CO[C@H]1CN(C)C(=O)c2cc(NC(=O)C3CC3)ccc2OC[C@H](C)N(C(=O)c2ccccc2)C[C@H]1C,.,.,70,.
O=C(/C=C\c1ccco1)Nc1cc([N+](=O)[O-])ccc1F,-,?,.,64
O=C(C[C@H]1CC[C@H](NS(=O)(=O)c2ccccc2)[C@@H](CO)O1)NCc1ccncn1,.,.,-,.
Cc1ccc(NC(=O)c2cc(S(=O)(=O)NCC3CCCO3)ccc2F)cc1 (centres undefined),.,-,42.5,-
C=CCN1C(=O)[C@@H]2Cc3c([nH]c4ccccc34)C(c3cc(OC)c(OC)c(OC)c3)N2C1=S (some centres undefined),-,+,-,-

# Compound activity (PubChem)
